Measurements as given in ChEMBL document CHEMBL1141787, “Antifungal activity of artemisinin derivatives” (J Nat Prod, 2005).
Values after ≈ are worked out from the molar mass of the structure shown. Active and inactive are the calls of the source. No cut-off for these calls is given here.

Assays:
Format in all cases: functional, organism-based
[1] = tested on: Cryptococcus neoformans; assay: Antifungal activity against Cryptococcus neoformans ATCC 90113 by modified NCCLS method
In short: (§1)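 Broth microdilution following a modified NCCLS method. The inoculum was a subculture diluted in its incubation broth. Compounds were dissolved in DMSO, serially diluted in normal saline and tested in duplicate, at final concentrations starting at 50 µg/mL. Amphotericin B served as positive control, with media-only blanks. Turbidity was read at 630 nm before and after incubation. Percent growth was plotted against concentration to give IC50/MIC.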

[2] = tested on: Candida albicans; assay: Antifungal activity against Candida albicans ATCC 90028 at 50 ug/mL by modified NCCLS method; in short: as §1
[3] = tested on: Cryptococcus neoformans; assay: Antifungal activity against Cryptococcus neoformans ATCC 90113 at 50 ug/mL by modified NCCLS method; in short: as §1
[4] = tested on: Candida albicans; assay: Antifungal activity against Candida albicans ATCC 90028 by modified NCCLS method; in short: as §1

Row | Compound | IC50 [1] | Activity [2] | Activity [3] | IC50 [4] | MIC [1] | MIC [4]
1 | C[C@H]1[C@@H](O[C@H]2CC[C@H](O)CC2)O[C@@H]2O[C@]3(C)CC[C@H]4[C@H](C)CC[C@@H]1[C@@]24OO3 | 1 µg/mL (≈ 2.61 µM) | inactive | inactive |  |  | 
2 | CCO[C@@H]1O[C@@H]2O[C@]3(C)CC[C@H]4[C@H](C)CC[C@@H]([C@H]1C)[C@@]24OO3 [ALPHA-ARTEETHER] | 0.045 µg/mL (≈ 0.144 µM) | inactive |  | 3 µg/mL (≈ 9.6 µM) | 1.56 µg/mL (≈ 4.99 µM) | 
3 | C[C@H]1[C@@H](OCCCCO)O[C@@H]2O[C@]3(C)CC[C@H]4[C@H](C)CC[C@@H]1[C@@]24OO3 | 0.6 µg/mL (≈ 1.68 µM) | inactive | inactive |  |  | 
4 | C[C@H]1[C@@H](O)O[C@@H]2OC3(C)CC[C@H]4[C@H](C)CC[C@@H]1[C@@]24OO3 (single isomer, unassigned) [ARTENIMOL] | 0.09 µg/mL (≈ 0.317 µM) | inactive |  | 9 µg/mL (≈ 31.7 µM) | 12.5 µg/mL (≈ 44 µM) | 
5 | C=C1[C@@H](OCCO)O[C@@H]2O[C@]3(C)CC[C@H]4[C@H](C)CC[C@@H]1[C@@]24OO3 | 3 µg/mL (≈ 9.19 µM) | inactive | inactive |  |  | 
6 | C[C@H]1[C@@H](O[C@H]2CC[C@@H](O)CC2)O[C@@H]2O[C@]3(C)CC[C@H]4[C@H](C)CC[C@@H]1[C@@]24OO3 | 0.9 µg/mL (≈ 2.35 µM) | inactive | inactive |  |  | 
7 | C[C@H]1[C@@H](Oc2ccc(O)cc2)O[C@@H]2O[C@]3(C)CC[C@H]4[C@H](C)CC[C@@H]1[C@@]24OO3 | 0.087 µg/mL (≈ 0.231 µM) | inactive | inactive |  |  | 
8 | C=C1C(=O)O[C@@H]2OC3(C)CC[C@H]4[C@H](C)CC[C@@H]1[C@@]24OO3 (single isomer, unassigned) [ARTEMISITENE] | 0.045 µg/mL (≈ 0.161 µM) | inactive | inactive |  |  | 
9 | CC1=CO[C@@H]2O[C@]3(C)CC[C@H]4[C@H](C)CC[C@@H]1[C@@]24OO3 [ANHYDRODIHYDROARTEMISININ] | 0.045 µg/mL (≈ 0.169 µM) |  |  | 7 µg/mL (≈ 26.3 µM) | 0.195 µg/mL (≈ 0.732 µM) | 50 µg/mL (≈ 188 µM)
10 | C[C@@H]1[C@H](O)[C@@H](C)/C=C/C=C/C=C/C=C/C=C/C=C/C=C/[C@H](O[C@@H]2O[C@H](C)[C@@H](O)[C@H](N)[C@@H]2O)C[C@@H]2O[C@](O)(C[C@@H](O)C[C@@H](O)[C@H](O)CC[C@@H](O)C[C@@H](O)CC(=O)O[C@H]1C)C[C@H](O)[C@H]2C(=O)O [AMPHOTERICIN B] | 0.35 µg/mL (≈ 0.379 µM) |  |  | 0.1 µg/mL (≈ 0.108 µM) | 0.625 µg/mL (≈ 0.676 µM) | 0.15 µg/mL (≈ 0.162 µM)
11 | C[C@@H]1CC[C@H]2[C@@H](C)C(=O)O[C@@H]3O[C@@]4(C)CC[C@@H]1[C@]32OO4 [ARTEMISININ] | 2 µg/mL (≈ 7.08 µM) |  |  | 8 µg/mL (≈ 28.3 µM) | 50 µg/mL (≈ 177 µM) | 50 µg/mL (≈ 177 µM)
12 | C[C@H]1[C@@H](Oc2ccc(S)cc2)O[C@@H]2O[C@]3(C)CC[C@H]4[C@H](C)CC[C@@H]1[C@@]24OO3 | 0.31 µg/mL (≈ 0.79 µM) | inactive | inactive |  |  | 
13 | CC1=CO[C@@H]2O[C@]3(C)CC[C@H]4[C@H](C)CC[C@@H]1[C@@]24O3 | 6 µg/mL (≈ 24 µM) | inactive | inactive | 30 µg/mL (≈ 120 µM) |  | 
14 | CCO[C@H]1O[C@@H]2O[C@@]3(C)CC[C@H]4[C@H](C)CC[C@@H]([C@H]1C)[C@@]24OO3 [ARTEMOTIL] | 0.085 µg/mL (≈ 0.272 µM) |  |  | 15 µg/mL (≈ 48 µM) | 3.13 µg/mL (≈ 10 µM) | 50 µg/mL (≈ 160 µM)
15 | CO[C@@H]1O[C@@H]2O[C@]3(C)CC[C@H]4[C@H](C)CC[C@@H]([C@H]1C)[C@@]24OO3 | 1.5 µg/mL (≈ 5.03 µM) | inactive | inactive |  |  | 
16 | CO[C@H]1O[C@@H]2OC3(C)CC[C@H]4[C@H](C)CC[C@@H]([C@H]1C)[C@@]24OO3 (single isomer, unassigned) [ARTEMETHER] | 0.6 µg/mL (≈ 2.01 µM) | inactive |  |  | 25 µg/mL (≈ 83.8 µM) | 
